Measurements pooled from the literature.
Lines come from different studies, so protocols differ.
CDK4 with cyclin D1: Cyclin-dependent kinase 4, with cyclin D1 (CDK4, Homo sapiens, UniProt P11802)
CDK4 with cyclin D3: Cyclin-dependent kinase 4, with cyclin D3 (CDK4, Homo sapiens, UniProt P11802)
CDK4: Cyclin-dependent kinase 4 (CDK4, Homo sapiens, UniProt P11802)

The remaining activity of `CC(C)(C)c1cc(C=C(C#N)C#N)cc(Br)c1O` is reported as 115% (CDK4 with cyclin D1; enzyme activity, inhibitor; 0.5 µM).
With `Nc1ncc(-c2nc(N3CCOCC3)nc(N3CCOCC3)n2)c(C(F)F)n1` the remaining binding was 87% (CDK4 with cyclin D3; binding, competition with immobilised ligand; 10 µM).
With `N#CC1(c2ccccn2)CCN(Cc2cc(C(=O)O)c(=O)n3ccccc23)CC1` the remaining binding was 82% (CDK4 with cyclin D3; cell-free assay, competition with immobilised ligand; 1 µM).
`O=c1[nH]c2ccccc2n1C1CCN(Cc2ccc(-c3[nH]c4cc5ncnc5cc4nc3-c3ccccc3)cc2)CC1` gave a remaining signal of 99.7% (CDK4 with cyclin D3; cell-free assay; 0.5 µM).
`CCOC(=O)[C@H]1Cc2c(cc([N+](=O)[O-])cc2[N+](=O)[O-])[C@H](O)[C@]12C(=O)Nc1ccc([N+](=O)[O-])cc12` gave an inhibition of 37.9% (CDK4; cell-free assay, inhibitor, TR-FRET; 1 µM).
`Cc1nn(C)cc1-c1nc2c(N3CCN(Cc4ccc(Cl)cc4)CC3)c(Cl)cnc2[nH]1` gave a remaining binding of 74% (CDK4 with cyclin D3; binding, competition with immobilised ligand; 1 µM).
`Cn1cncc1[C@](O)(COc1ccc(C#N)cc1-c1ccc(OC(F)(F)F)cc1)c1ccc(C#N)cc1` has a remaining binding of 100% (CDK4 with cyclin D1; cell-free assay, competition with immobilised ligand; 1 µM).
`CCOC(=O)[C@H]1Cc2c(cc([N+](=O)[O-])cc2[N+](=O)[O-])[C@H](O)[C@]12C(=O)Nc1cccc(Br)c12` gave an inhibition of 29.4% (CDK4; cell-free assay, inhibitor, TR-FRET; 1 µM).
